{"data": "Measurements pooled from the literature", "cell line": "A549", "effect on": "cell growth or viability", "note": "Lines come from different studies, so protocols differ."}
{"Compound": "N.N.[Cl][Pt][Cl]", "method": "MTT", "time": "24 h", "IC50 [nM]": 5350}
{"Compound": "N.N.[Cl][Pt][Cl]", "method": "resazurin", "time": "72 h", "IC50 [nM]": 3400}
{"Compound": "CC[C@@]1(OC(=O)[C@H](C)N)C(=O)OCc2c1cc1n(c2=O)Cc2cc3cc4c(cc3nc2-1)OCO4", "method": "MTT", "IC50 [nM]": 40}
{"Compound": "C=CCc1cc(OC)c2c(c1)OCO2", "method": "SRB", "IC50 [nM]": 359000}
{"Compound": "COc1c2c(cc3c1OCO3)[C@]13C=C[C@H](OC)C[C@@H]1[N@](C2)C[C@H]3OC(=O)c1ccoc1", "method": "WST-1", "IC50 [nM]": "> 10000"}
{"Compound": "O=C(N/N=C1\\C(=O)N(Cc2ccc(Cl)cc2)c2ccccc21)c1cc2ccccc2[nH]1", "IC50 [nM]": 1050}
{"Compound": "CC[C@@]1(OC(=O)[C@@H](N)Cc2ccccc2)C(=O)OCc2c1cc1n(c2=O)Cc2cc3cc4c(cc3nc2-1)OCO4", "method": "MTT", "IC50 [nM]": 36}
{"Compound": "Cc1ccc(CN2C(=O)/C(=N\\NC(=O)c3cc4ccccc4[nH]3)c3ccccc32)cc1", "IC50 [nM]": 640}
{"Compound": "CC[C@@]1(OC(=O)[C@@H](N)C(C)C)C(=O)OCc2c1cc1n(c2=O)Cc2cc3cc4c(cc3nc2-1)OCO4", "method": "MTT", "IC50 [nM]": 89}
{"Compound": "N#Cc1ccc(CN2C(=O)/C(=N\\NC(=O)c3cc4ccccc4[nH]3)c3ccccc32)cc1", "IC50 [nM]": 2130}
{"Compound": "N.N.[Cl][Pt][Cl]", "method": "MTT", "time": "48 h", "IC50 [nM]": 9240}
{"Compound": "CC[C@@]1(OC(=O)[C@@H](N)CCSC)C(=O)OCc2c1cc1n(c2=O)Cc2cc3cc4c(cc3nc2-1)OCO4", "method": "MTT", "IC50 [nM]": 85}
{"Compound": "COc1cccc2c1C(=O)c1c(O)c3c(c(O)c1C2=O)C[C@@](O)(C(=O)CO)C[C@@H]3O[C@H]1C[C@H](N)[C@H](O[C@@H]2CCCCO2)[C@H](C)O1", "method": "MTT", "time": "12 h", "IC50 [nM]": 5800}
{"Compound": "Nc1cc(I)c(I)cc1N", "time": "72 h", "IC50 [nM]": 25000}
{"Compound": "O=C(N/N=C1\\C(=O)N(Cc2ccccc2)c2ccc(Cl)cc21)c1cc2ccccc2[nH]1", "time": "72 h", "IC50 [nM]": 1330}
{"Compound": "CC[C@@]1(OC(=O)[C@@H](N)CCCCN)C(=O)OCc2c1cc1n(c2=O)Cc2cc3cc4c(cc3nc2-1)OCO4", "method": "MTT", "IC50 [nM]": 88}
{"Compound": "CC1=C(O)C(=O)C=C2C1=CC=C1[C@@]2(C)CC[C@@]2(C)[C@@H]3C[C@](C)(C(=O)O)CC[C@]3(C)CC[C@]12C", "method": "MTT", "time": "48 h", "IC50 [nM]": 5340}
{"Compound": "CCC1(OC(=O)C(C)c2ccc3cc(OC)ccc3c2)C(=O)OCc2c1cc1n(c2=O)Cc2cc3cc4c(cc3nc2-1)OCO4 (stereo not shown)", "method": "MTT", "IC50 [nM]": 471}
{"Compound": "Cc1cccc(-n2ncc(Cl)c(Cl)c2=O)c1", "method": "resazurin", "time": "96 h", "IC50 [nM]": 1400}
